Sampled rows, rich in hits. Any-hit rate of the full collection: about 1.8%.
Tb MetRS inh: T. brucei MetRS inhibitors, primary screen, biochemical, luminescence | purified T. brucei MetRS, ATP depletion, Kinase-Glo luminescence | inhibition, % at 11.9 µM | actives 0.4% (n = 360,000);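 active = inhibition above a per-plate cutoff of the control wells' mean inhibition plus 3 SD, cut at about 5.5% in these data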;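 note: 0% = DMSO wells median and 100% = median of wells with control inhibitor compound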
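Dosing: 11.9 µM single point; system: parasite MetRS enzyme; technique: luminescence of leftover ATP; times: 15 min enzyme-compound preincubation, 2 h reaction, 10 min detection, 25 °C; replicates: each compound tested once; read-out basis: percent inhibition relative to median high and low control wells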
A3A deaminase: APOBEC3A ssDNA deaminase inhibitors, primary screen, selectivity assay for APOBEC3G inhibitor project, biochemical, FAM/TAMRA oligo cleavage fluorescence; DNA dC->dU-editing enzyme APOBEC-3A (Homo sapiens), P31941; recombinant A3A, FAM/TAMRA ssDNA deamination fluorescence; inhibition, % at 20 µM; actives 0.41% (n = 330,000); AID 493011, 2011;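 active = at least 40% inhibition at 20 µM here, with at most 30% in a related deaminase screen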;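 note: plate controls were A3A with DMSO for no effect and wells lacking A3A enzyme for full effect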
Target sequence (P31941 whole entry, looked up): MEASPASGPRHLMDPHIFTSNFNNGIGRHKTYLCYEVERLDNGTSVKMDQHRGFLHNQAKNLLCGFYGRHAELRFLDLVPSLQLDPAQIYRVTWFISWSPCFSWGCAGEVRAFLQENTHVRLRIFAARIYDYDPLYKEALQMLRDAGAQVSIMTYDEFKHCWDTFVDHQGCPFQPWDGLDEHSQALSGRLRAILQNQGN
PHOSPHO1 block: PubChem AID 1565. Phosphoethanolamine/phosphocholine phosphatase (Homo sapiens), Q8TCT1. recombinant PHOSPHO1, absorbance phosphatase assay. inhibition, % at 13.3 µM. actives 1.1% (n = 290,000); in the data active = inhibition above about 60%
Target sequence (Q8TCT1 whole entry, looked up): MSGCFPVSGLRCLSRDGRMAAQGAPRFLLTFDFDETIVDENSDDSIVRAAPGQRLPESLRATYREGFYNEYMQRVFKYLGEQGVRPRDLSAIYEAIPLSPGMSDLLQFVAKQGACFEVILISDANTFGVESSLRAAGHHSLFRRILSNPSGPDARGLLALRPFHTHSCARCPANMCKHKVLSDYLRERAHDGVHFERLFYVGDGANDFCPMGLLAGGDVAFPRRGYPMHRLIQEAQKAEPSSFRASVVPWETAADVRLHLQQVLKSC
pCIP destab: p/CIP-EGFP fusion destabilizers, primary screen, fluorescence, F442A cells; Q05BA5; 16 h; decrease of EGFP signal, % at 10 µM; actives 0.01% (n = 290,000); AID 1984, 2009;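 active = EGFP signal decrease of at least 30% at 10 µM or well 3 SD below plate mean, unless failing retest; inactive = the rest, including hits failing retest or dose response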
APOBEC3G inh: APOBEC3G DNA deaminase inhibitors, primary screen, biochemical, fluorescence, single-stranded DNA substrate, uHTS; recombinant A3G, ssDNA deamination FAM/TAMRA fluorescence; inhibition, % at 20 µM; actives 0.28% (n = 330,000); AID 493012, 2011;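 active = inhibition of at least 40% at 20 µM, with no more than 30% in the related APOBEC3A deaminase screen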;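 note: plate controls were DMSO wells with A3G for no effect and wells lacking A3G enzyme for full effect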
The depositor's hits bear a star; . = no result given.

SMILES | Tb MetRS inh | A3A deaminase | PHOSPHO1 block | pCIP destab | APOBEC3G inh
O=C(O)c1ccccc1-c1ccc(/C=c2\sc3nc4cc(Br)cnc4n3c2=O)o1 | 0 | 99 | 62* | 5 | 92
CC(C)Sc1nc(SCC(=O)NCc2ccco2)c2c3c(sc2n1)COC(C)(C)C3 | 0 | 6 | -6 | -3 | -5
NC(N)=Nc1nc(-c2ccccc2)c2cc(F)ccc2n1 | 0 | 6 | 13 | -1 | -5
ON=C1C2CC=C(c3ccccc3)C1CCC2 (stereo not given) | -1 | . | . | . | .
Cc1[nH]c2ccc(-c3n[nH]c(=S)n3C)cc2c1C | -1 | -7 | 98* | 6 | 31
CCOc1ccccc1Nc1nc(-c2sc(NC(=O)c3ccccc3)nc2C)cs1 | . | 2 | 88* | -6 | 9
COC(=O)c1c(NS(=O)(=O)Cc2ccccc2)sc2c1CCCC2 | 0 | -3 | 71* | -10 | 4
CCn1c(-c2c[nH]c3ccccc23)n[nH]c1=S | 0 | -6 | 79* | 4 | 39
CC(C)(C)C1=Nn2c(nnc2-c2ccccn2)SC1 | -1 | -5 | 63* | -3 | 20
Cc1cc(C)n(CC(=O)N2CCCC(C(=O)c3cccc(OC(C)C)c3)C2)n1 (stereo not given) | -1 | 2 | 52 | 2 | 0
CCOc1ccccc1OCCOCCOc1c(Cl)cccc1Cl | -1 | -1 | -7 | 14 | -6
COC(=O)c1cc(S(=O)(=O)NC2CCC(C)CC2)cn1C (stereo not given) | 0 | -4 | 64* | 0 | -5
CCc1ccc(-n2c(Cn3nc(C(F)(F)F)cc3C)n[nH]c2=S)cc1 | -1 | 3 | 89* | 6 | 5
CCCC1CCc2c(sc(N)c2C(N)=O)C1 (stereo not given) | -1 | -8 | 95* | -6 | -11
O=[N+]([O-])c1ccccc1/C=C/C=N/n1c(-c2ccc(Cl)cc2)n[nH]c1=S | 0 | -2 | 104* | -2 | -3
C[C@H](c1ccccc1)N1C[C@H](COCc2ccccc2)Oc2cc(N3CCC[C@@H]3CO)ccc2S1(=O)=O | 0 | . | . | . | .
Cc1cc(C(=O)CSc2nnc(-c3ccccc3)n2Cc2ccc3c(c2)OCO3)c(C)n1C | 0 | -7 | 95* | 7 | -8
COc1ccc(NC(=O)C(Sc2nnc(-c3ccncc3)n2-c2ccccc2C)c2ccccc2)cc1Cl (stereo not given) | 0 | -1 | -4 | 9 | -2
Cc1cc(C(=O)CSc2nnc(-c3ccncc3)n2-c2ccccc2)c(C)n1C | 0 | -2 | 77* | -13 | -7
CC1C2NC(=O)N(Cc3ccccc3)C1(C)Oc1ccccc12 (stereo not given) | -1 | 0 | -20 | 7 | -2
S=c1[nH]ncn1/N=C/c1cccc(Oc2ccccc2)c1 | 0 | -6 | 97* | -6 | 3
O=C(Nc1ccccc1)OCCNC(=O)c1cccc(Br)c1 | 5 | 3 | 24 | -5 | 7
Cc1nnc(NC(=O)CCSc2ccc(Cl)cc2)s1 | -1 | -1 | 60* | -2 | -5
COc1ccc(CCNC(=O)C(=O)c2cn(CC(=O)N3CCCC3)c3ccccc23)cc1 | 0 | . | . | . | .
COc1ccccc1CNC(=O)Cn1cccc1C(=O)c1ccccc1C | 0 | 0 | 75* | -5 | 0
SMILES | Tb MetRS inh | A3A deaminase | PHOSPHO1 block | pCIP destab | APOBEC3G inh
N#CC1=C2SCN(c3ccc(F)cc3)CN2C(=O)CC1c1cccc(F)c1 (stereo not given) | -1 | 8 | 64* | -2 | 35
CCCCNC(=O)c1onc(CSc2ccc(OC)cc2)c1C(=O)O | 0 | 1 | 98* | 0 | -8
COc1ccccc1/C=C/C=N/n1c(-c2cc(C)[nH]n2)n[nH]c1=S | 0 | 0 | 62* | -2 | 36
CSCCC(C(=O)NCc1ccccc1)n1c(Cc2cc(F)cc(F)c2)nc2ccccc21 (stereo not given) | 1 | . | . | . | .
C=CC[C@@H](Cc1ccc(F)cc1)C(=O)OC[C@@H]1CCCN1C(=O)[C@H](CC=C)CC(=O)NCCO | 0 | 0 | . | . | -6
CCCC1=[N+](CC(=O)c2ccccc2)CCn2c(C)ccc21 | 0 | -7 | 19 | -7 | -9
CCN(CC(=O)Nc1cccc(F)c1)CC(=O)Nc1ccc2c(c1)OCCO2 | 0 | . | . | . | .
Cc1ccc(-n2cc(C(C)(C)C)[nH]c2=S)cc1 | 0 | -2 | 93* | 2 | -1
CC(C)(C)C(=O)NC(=S)Nc1ccccc1C(N)=O | 0 | 0 | -2 | 2 | 1
CC(C)NC(=O)CN(Cc1ccc2c(c1)OCO2)C(=O)CCC(=O)Nc1ccccn1 | 0 | -1 | 19 | 2 | -2
CC(=O)Nc1ccc(CN(C)c2c(C)nc3ccc(C(=O)NC4CCN(Cc5ccccc5)CC4)cn23)cc1 | 0 | . | . | . | .
CCC1CCC2(CC1)NNC(=S)NN2 | 0 | 3 | 97* | -7 | -1
CN(C)C=NC1=NN(c2cccc(C(F)(F)F)c2)CC1 | 0 | -2 | 97* | 2 | -8
COC(=O)c1ccc(C(=O)OC)c(NC(=O)CSc2cccc[n+]2[O-])c1 | -1 | 3 | 87* | 12 | 1
COc1ccccc1NC(=O)CC(=O)CSc1nnc(-c2ccc(C)cc2)n1C | 0 | -2 | 88* | 0 | -4
CCCCN(C(=O)c1c(C)noc1C)c1c(N)n(CCCC)c(=O)[nH]c1=O | 0 | 0 | . | . | -8
Cc1ccc(NN2C(=O)C=C(c3ccccc3)C2=O)cc1 | -2 | -2 | 61* | -8 | 0
O=C(CC1Sc2ccccc2NC1=O)OCC(=O)N1CCc2ccccc21 (stereo not given) | 0 | 6 | 62* | -5 | -4
COc1ccc(NC(=O)C2CCC(CNc3c(N4CCOCC4)c(=O)c3=O)CC2)cc1Cl (stereo not given) | 0 | -2 | 27 | -2 | -6
CC(=O)c1cccc(OCc2cc(C(=O)N3CCC(N4CCCCC4)CC3)no2)c1 | -1 | -6 | 64* | 1 | -7
COc1ccccc1OCC(=O)Nc1nnc(-c2ccco2)s1 | 0 | . | 74* | -12 | .
CCOC(=O)N1CCN(C(=O)CSc2ccc3nnc(-c4ccncc4)n3n2)CC1 | 0 | -2 | -5 | 14 | -6
CCOc1ccccc1N1CCN(C(=O)C(F)(F)F)CC1 | 0 | 1 | 9 | 1 | -2
O=C(NCc1cc(F)ccc1F)C1CCC(=O)N(C2CCCCCC2)C1 (stereo not given) | -1 | -5 | 38 | 1 | -9
C=CCn1c(=O)/c(=C/c2ccc(C)o2)s/c1=C(/C#N)C(=O)c1ccccc1 | -2 | -2 | 83* | -50 | -5
O=C(NC1CCCC1)C(c1ccccn1)N(Cc1ccc(F)cc1)C(=O)c1csnn1 (stereo not given) | 0 | -3 | 13 | 4 | -8
O=C(COc1ccc(Br)cc1)N(Cc1ccccc1)c1ccccn1 | 0 | -6 | 8 | 4 | -9

High-throughput results: PubChem, several laboratories
